# Shown are actives, neighbours in structure and some others; about 1% of the full set was active somewhere.
# LYPLA2 inh – LYPLA2 inhibitors, primary screen, counter-screen for PME1 inhibitor project, biochemical, fluorescence polarization, FP-Rh probe ABPP; recombinant LYPLA2; inhibition, % at 5.9 µM; 320,000 tested, 0.38% active;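 active = inhibition above the screen-wide mean plus 3 SD, limit set per campaign, cut at about 26% in these data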;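 note: 0% = LYPLA2 with DMSO and 100% = wells lacking LYPLA2 enzyme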
# procasp7 counter – procaspase-7 activators, primary screen, counter-screen for procaspase-3 activator project, biochemical, absorbance, HTS, human; Caspase-7 (Homo sapiens), P55210; recombinant procaspase-7, Ac-DEVD-pNA absorbance 405 nm; D23A/D198A/D206A triple mutant, cannot self-cleave; scale: DMSO 0, 5 µM enzyme 100; activation, % at 8.5 µM; 330,000 tested, 0.093% active;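 active = percent activation above the screen-wide mean plus 3 SD, cut at about 25% in these data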
#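 System: Procaspase-7 triple mutant (PC-7 D3A); measure: % activation from two-timepoint absorbance difference, scaled to controls; times: 1 h compound preincubation, 2 h substrate cleavage, 25 °C; also added: Ac-DEVD-pNA substrate, 400 µM as added; measured by: Epi-absorbance of released pNA at 405 nm, two timepoints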
# proCasp3 act – activators of human procaspase-3 D3A mutant, primary screen, biochemical, absorbance, PC-3 D3A mutant, single concentration. Caspase-3 (Homo sapiens), P42574. recombinant procaspase-3 D3A, Ac-DEVD-pNA absorbance 405 nm. activation, % at 8.5 µM. 330,000 tested, 0.11% active;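 active = activation above the mean of all tested compounds plus 3 SD, cut at about 21% in these data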;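 note: 0% = DMSO alone and 100% = DMSO wells spiked with extra 5 µM PC-3 D3A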
# Target sequence (P42574 whole entry D9A/D28A/D175A): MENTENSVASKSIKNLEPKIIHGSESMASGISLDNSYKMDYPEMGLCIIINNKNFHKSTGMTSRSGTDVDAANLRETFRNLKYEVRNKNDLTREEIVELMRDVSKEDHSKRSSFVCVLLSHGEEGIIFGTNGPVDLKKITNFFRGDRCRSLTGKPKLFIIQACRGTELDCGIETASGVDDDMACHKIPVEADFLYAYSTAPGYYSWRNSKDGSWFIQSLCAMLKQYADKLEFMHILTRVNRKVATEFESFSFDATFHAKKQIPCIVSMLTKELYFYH
#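 Evaluation: percent activation relative to control range; Material: Procaspase-3 D3A mutant, all three cleavage aspartates alanine; Compound: single dose, 8.5 µM nominal compound, 0.8% DMSO; Replication: one well per compound; Signal: absorbance at 405 nm, 0 and 120 min; Schedule: 1 h preincubation plus 2 h reaction at 25 °C.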
# PREPL inh – PREPL enzyme inhibitors, primary screen, biochemical, fluorescence polarization; AID 2751, 2010; Prolyl endopeptidase-like (Homo sapiens), Q4J6C6; 320,000 tested, 0.68% active; recombinant PREPL, fluorescence polarization activity-based probe; inhibition, % at 5.96 µM; in the data active = inhibition above about 43%;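 note: 0% = enzyme with DMSO and 100% = wells lacking enzyme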
# LYPLA1 inh – LYPLA1 inhibitors, primary screen, counter-screen for PME1 inhibitor project, biochemical, fluorescence polarization, FP-Rh probe ABPP; recombinant LYPLA1; inhibition, % at 5.9 µM; 320,000 tested, 0.16% active; AID 2174, 2009;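 active = inhibition above the mean of all tested compounds plus 3 SD, set per campaign, cut at about 14% in these data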;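 note: inhibitors block serine hydrolase probe labeling of LYPLA1 so polarization falls; 0% = enzyme with DMSO and 100% = wells lacking LYPLA1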
# Target sequence (O75608 whole entry, looked up): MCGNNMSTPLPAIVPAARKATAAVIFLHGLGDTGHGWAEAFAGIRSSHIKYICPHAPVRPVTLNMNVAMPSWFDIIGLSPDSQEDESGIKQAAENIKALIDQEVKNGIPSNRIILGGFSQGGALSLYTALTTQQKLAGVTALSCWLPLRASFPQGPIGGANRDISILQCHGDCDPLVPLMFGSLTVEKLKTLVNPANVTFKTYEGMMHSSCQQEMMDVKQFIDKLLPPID
# LYPLA2 confirm – LYPLA2 inhibitors, retest, confirmation, counter-screen for PME1 inhibitor project, biochemical, fluorescence polarization, FP-Rh probe ABPP; shares compounds with LYPLA2 inh; recombinant LYPLA2; inhibition, % at 5.9 µM; 1,100 tested, 72% active; AID 2232, 2010;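 active = mean inhibition across replicates above the hit cutoff set in the primary screen, cut at about 26% in these data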;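 note: blocked labeling of the enzyme by serine hydrolase FP-Rh probe lowers polarization; 0% = enzyme with DMSO and 100% = wells lacking LYPLA2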
# LYPLA2 gel ABPP – LYPLA2 inhibitors in proteome, late-stage follow-up, gel-based competitive ABPP, fluorescence, assay provider | 150 tested, 30% active | shares compounds with LYPLA2 inh | inhibition, % at 20 µM | AID 652029, 2013 | rhLYPLA2 in mouse brain proteome, gel ABPP FP-Rh;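 active = inhibition of LYPLA2 enzyme probe labeling above about 50%, limit read from the data; inactive = inhibition below that limit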;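 note: loss of FP-Rh probe labeling of the LYPLA2 gel band measured as band density; 0% = DMSO only control band and 100% = blank gel background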
# Numbers without * were called inactive; / = no result shown.
SMILES,LYPLA2 inh,procasp7 counter,proCasp3 act,PREPL inh,LYPLA1 inh,LYPLA2 confirm,others
O=C(CCCN1C(=O)c2cccc3cccc(c23)C1=O)N1CCN(c2ccccc2O)CC1,49*,-2,-1,-52,8,49*,
CC(/C=N\NC(=O)Cn1cncn1)=C/c1ccc(C(C)C)cc1,0,-6,1,1,2,/,
COc1cc2c(cc1OC)CN(Cc1ccc(F)cc1)CC2,-1,2,2,18,-3,/,
N#Cc1ccc(-c2ccc(OCC(=O)NCCc3ccccc3)cc2)cc1,35*,11,15,-1,4,15,
CNS(=O)(=O)c1cccc(C(=O)OCC(=O)N(CCC#N)c2ccccc2)c1,-5,-1,12,-1,4,/,
O=C(O)c1ccc(Cn2ccc3ccccc32)o1,1,8,-3,-1,-2,/,
COc1ccc(N2CCN(C(=O)CCNS(=O)(=O)c3cc(Br)cnc3N)CC2)cc1,32*,-8,4,15,1,24,
OCCNC(=S)Nc1ccc(Oc2ccccc2)cc1,-2,10,4,0,-3,/,
Cc1ncc([N+](=O)[O-])n1CC(=O)NCCc1ccccc1,-4,-3,-5,0,-1,/,
Fc1ccc(C2=Nn3c(Cc4ccccc4F)nnc3SC2)cc1,28*,3,7,-22,3,15,
CN(C(=O)c1ccc(NC(=O)Cc2ccc(NC(=O)C3CCCN(C(=O)C4CCCC4)C3)cc2)cc1)C1CC1 (stereo not given),57*,-1,9,-6,5,51*,LYPLA2 gel ABPP=45
COc1ccc(O)c(C=NCC(C)N=Cc2cc(OC)ccc2O)c1 (stereo not given),12,-3,15,12,4,/,
COC(=O)c1ccc(NC(=O)C(=O)N2CCN(C(=S)Nc3ccc(OC)cc3)CC2)cc1,42*,9,3,-8,-2,58*,
CC(C)[C@H](NC(=O)OC(C)(C)C)c1nnc(SCC(=O)Nc2ccc(Br)cc2)o1,48*,7,10,15,0,54*,
Cc1[nH]c2ccccc2c1C(=O)CN1C(=O)C(=O)N(Cc2ccco2)C1=O,1,9,5,6,0,/,
Cc1cc([N+](=O)[O-])nn1CCCC(=O)Nc1cc(Oc2ccccc2)cc([N+](=O)[O-])c1,5,-9,-2,2,1,/,
COc1ccc(S(=O)(=O)CCC(=O)N2CCN(c3ccc([N+](=O)[O-])cc3)CC2)cc1,55*,-21,-3,-8,9,58*,LYPLA2 gel ABPP=25
O=C(NC1CCc2ccccc21)c1cc(COc2ccc(F)cc2Cl)on1 (stereo not given),5,4,-1,11,1,/,
CN(C(=O)c1ccc(NC(=O)Cc2ccc(NC(=O)C3CCN(C(=O)C4CCCCC4)CC3)cc2)cc1)C1CC1,8,-2,4,6,3,/,
CCC(C)C(=O)OCC1(c2ccc(C)cc2OC(=O)C(C)C)CO1 (stereo not given),6,2,2,18,2,/,
COc1ccccc1CN1CCNC(=O)C1CC(=O)N(C)Cc1nc(C)cs1 (stereo not given),-1,5,5,8,0,/,
CNC(=O)COC(=O)c1ccc(Cl)c(S(=O)(=O)N2CCCC2)c1,28*,-7,2,-4,3,6,
C[C@H]1COC(=O)[C@@H](Cc2ccc(F)cc2)C/C=C\C[C@H](CC(=O)N(CCO)Cc2ccccc2)C(=O)N1,/,2,8,25,/,/,
CCOc1ccc(C(=O)NC(=S)Nc2ccc(NC(=O)CC)cc2)cc1[N+](=O)[O-],28*,-10,-5,5,-2,27*,
CC(NS(=O)(=O)c1ccc(Cl)cc1)C(=O)NCc1ccco1 (stereo not given),2,-4,-12,-7,0,/,
SMILES,LYPLA2 inh,procasp7 counter,proCasp3 act,PREPL inh,LYPLA1 inh,LYPLA2 confirm,others
Cc1ncc([N+](=O)[O-])n1CC(=O)Nc1ccccc1,32*,2,10,1,-1,38*,
Cc1ccc(NC(=O)CN2C(=O)S/C(=C\c3cccn3-c3cccc(C(=O)O)c3)C2=O)cc1C,36*,5,1,5,-9,43*,
Cn1c(SCC(=O)NCC2CCCO2)ncc(C(=O)Nc2ccc(Cl)cc2)c1=O (stereo not given),0,-3,4,-7,1,/,
CCOc1ccc(-n2c(=S)sc3c(=O)n(-c4ccccc4)c(SC)nc32)cc1,56*,-1,9,-3,-4,-2,
COc1ccc(S(=O)(=O)N(C)c2ccc(C(=O)NCc3ccccn3)cc2)cc1,-4,-2,9,5,-3,/,
Cc1cccc(N2CCN(CC(O)COc3ccc(Cl)cc3)CC2)c1 (stereo not given),20,10,6,23,2,/,
COc1ccc2occ(C(=O)c3coc4ccc(O)c(CN(C)C)c34)c2c1,9,1,-7,35,0,/,
O=C(c1ccc(S(=O)(=O)N2CCCC2)cc1)N1CCC(CN2C(=O)c3cccc4cccc(c34)C2=O)CC1,27*,-4,10,25,5,16,
O=C(C1CCCC1)N1CCN(S(=O)(=O)c2ccc(F)cc2)CC1,-8,-2,-4,15,1,/,
Cc1ccc(-c2nnc(SCC(=O)N(C)C)nc2-c2ccc(C)cc2)cc1,7,1,10,4,-2,/,
CC1CCCC(C)N1C(=O)COC(=O)CCC1CCCC1 (stereo not given),36*,2,6,3,0,1,
Cc1ccc(C)c(S(=O)(=O)NCc2ccc(C(=O)N3CCC(Cc4ccccc4)CC3)cc2)c1,45*,-7,9,21,-2,47*,
CCCCN1CC(=O)N2Cc3[nH]c4ccccc4c3C[C@H]2C1=O,39*,6,9,13,2,27*,
Cc1ccc(S(=O)(=O)CCC(=O)N2CCN(c3ccc([N+](=O)[O-])cc3)CC2)cc1,39*,-18,-4,-19,9,35*,
C#CCOCCOCCOCCNc1nc(N2CCN(C(=O)CCCCCCCCCCNC(=O)Cn3cc(CCCCCN)nn3)CC2)nc(N2CCN(C(=O)CCCCCCCCCCNC(=O)Cn3cc(C[C@@H](C)O)nn3)CC2)n1,12,-3,6,41,1,/,
Cc1ccc(-n2cc(-c3ccccc3)c3c(N4CCN(C)CC4)ncnc32)cc1,30*,4,1,19,6,20,
